Laboratory results published in ChEMBL document CHEMBL1154706, “Novel substituted and fused pyrrolizine derivatives: synthesis, anti-inflammatory and ulcerogenecity studies” (Eur J Med Chem, 2010).

Test system: Rattus norvegicus
Assay: Gastrointestinal toxicity in albino rat assessed ulcer index at 39.23 […], po
Format: organism-based
Conditions: in vivo
Method in brief: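 Adult albino rats of both sexes (120–150 g), five per group, fasted 20 h before dosing. Compounds given orally as a suspension in 1% Tween; controls received vehicle. Dosed on three consecutive days with fasting/feeding cycles, then killed on day 4. Stomach opened along the greater curvature and rinsed with saline. Red spots counted and severity scored 0–4. Ulcer index derived from % incidence/10, mean ulcer number and mean severity.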

Q: For `O=C(O)CCc1nc(=O)c2c3n(c(C(=O)Nc4ccccc4)c2[nH]1)CCC3`, which UI is on record?
A: 16.66

Q: With `O=C(O)/C=C\c1nc(=O)c2c3n(c(C(=O)Nc4ccccc4)c2[nH]1)CCC3` as the molecule, how does the UI read?
A: 17.46

Q: How did the UI turn out when `Cc1ccc(NC(=O)c2c3[nH]c(/C=C\C(=O)O)nc(=O)c3c3n2CCC3)cc1` was run?
A: 18.3

Q: For `O=C(O)CCc1nc(=O)c2c3n(c(C(=O)Nc4ccc(Cl)cc4)c2[nH]1)CCC3`, which UI is on record?
A: 15.66

Q: `Cc1ccc(NC(=O)c2c3[nH]c(CCC(=O)O)nc(=O)c3c3n2CCC3)cc1` was tested. Which UI did it give?
A: 17.91

Q: For `O=C(O)/C=C\c1nc(=O)c2c3n(c(C(=O)Nc4ccc(Cl)cc4)c2[nH]1)CCC3`, which UI is on record?
A: 17.09

Q: Which UI does the source give for `Cc1ccc(NC(=O)c2c(NC(=O)C(C)c3cccc(C(=O)c4ccccc4)c3)c(C#N)c3n2CCC3)cc1` (racemic) here?
A: 3.6

Q: How did the UI turn out when `Cc1ccc(NC(=O)c2c(NC(=O)C(C)c3ccc(CC(C)C)cc3)c(C#N)c3n2CCC3)cc1` (racemic) was run?
A: 3.2

Q: `CC(C)Cc1ccc(C(C)C(=O)Nc2c(C#N)c3n(c2C(=O)Nc2ccc(Cl)cc2)CCC3)cc1` (racemic) was tested. Which UI did it give?
A: 0

Q: For `CC(C(=O)Nc1c(C#N)c2n(c1C(=O)Nc1ccc(Cl)cc1)CCC2)c1cccc(C(=O)c2ccccc2)c1` (racemic), which UI is on record?
A: 3.6

Q: `CC(C(=O)Nc1c(C#N)c2n(c1C(=O)Nc1ccccc1)CCC2)c1cccc(C(=O)c2ccccc2)c1` (racemic) was tested. Which UI did it give?
A: 0

Q: For `CC(C)Cc1ccc(C(C)C(=O)Nc2c(C#N)c3n(c2C(=O)Nc2ccccc2)CCC3)cc1` (racemic), which UI is on record?
A: 0

Q: `O=C(c1ccccc1)c1ccc2n1CCC2C(=O)O` (stereo not drawn) [KETOROLAC] was tested. Which UI did it give?
A: 11.6
